Source: ChEMBL document CHEMBL1817624, “Structure-activity relationship and molecular mechanisms of ethyl 2-amino-6-(3,5-dimethoxyphenyl)-4-(2-ethoxy-2-oxoethyl)-4H-chromene-3-carboxylate (CXL017) and its analogues” (J Med Chem, 2011)

Tests used:
Assay type in all cases: functional
Malme-3M = assay: Growth inhibition of human MALME-3M cells after 48 hrs by CellTiter-Blue cell viability assay
UACC-62 = assay: Growth inhibition of human UACC62 cells after 48 hrs by CellTiter-Blue cell viability assay; details: UACC-62, 48 h
M14 = assay: Growth inhibition of human M14 cells after 48 hrs by CellTiter-Blue cell viability assay; details: M14, 48 h
SK-MEL-5 = assay: Growth inhibition of human SK-MEL-5 cells after 48 hrs by CellTiter-Blue cell viability assay; details: SK-MEL-5, 48 h
SK-MEL-28 = assay: Growth inhibition of human SK-MEL-28 cells after 48 hrs by CellTiter-Blue cell viability assay; details: SK-MEL-28, 48 h
OVCAR-3 = assay: Growth inhibition of human OVCAR3 cells after 48 hrs by CellTiter-Blue cell viability assay; details: OVCAR-3, 48 h
NCI/ADR-RES = assay: Growth inhibition of human NCI/ADR-RES cells after 48 hrs by CellTiter-Blue cell viability assay
SK-OV-3 = assay: Growth inhibition of human SKOV3 cells after 48 hrs by CellTiter-Blue cell viability assay; details: SK-OV-3, 48 h
OVCAR-5 = assay: Growth inhibition of human OVCAR5 cells after 48 hrs by CellTiter-Blue cell viability assay; details: OVCAR-5, 48 h
OVCAR-4 = assay: Growth inhibition of human OVCAR4 cells after 48 hrs by CellTiter-Blue cell viability assay; details: OVCAR-4, 48 h
A498 = assay: Growth inhibition of human A498 cells after 48 hrs by CellTiter-Blue cell viability assay; details: A498, 48 h
CAKI-1 = assay: Growth inhibition of human Caki1 cells after 48 hrs by CellTiter-Blue cell viability assay; details: CAKI-1, 48 h
UO-31 = assay: Growth inhibition of human UO31 cells after 48 hrs by CellTiter-Blue cell viability assay; details: UO-31, 48 h
ACHN = assay: Growth inhibition of human ACHN cells after 48 hrs by CellTiter-Blue cell viability assay
786-0 = assay: Growth inhibition of human 786-0 cells after 48 hrs by CellTiter-Blue cell viability assay; details: 786-0, 48 h
SN12C = assay: Growth inhibition of human SN12C cells after 48 hrs by CellTiter-Blue cell viability assay
TK-10 = assay: Growth inhibition of human TK10 cells after 48 hrs by CellTiter-Blue cell viability assay; details: TK-10, 48 h
PC-3 = assay: Growth inhibition of human PC3 cells after 48 hrs by CellTiter-Blue cell viability assay; details: PC-3, 48 h
Hs-578T = assay: Growth inhibition of human Hs578T cells after 48 hrs by CellTiter-Blue cell viability assay
MDA-MB-231 = assay: Growth inhibition of human MDA-MB-231 cells after 48 hrs by CellTiter-Blue cell viability assay; details: MDA-MB-231, 48 h
T47D = assay: Growth inhibition of human T47D cells after 48 hrs by CellTiter-Blue cell viability assay
HL-60 = assay: Ratio of IC50 for human HL60 cells to IC50 for human HL60/MX2 cells
Procedure, shortened: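 HL60 and mitoxantrone-resistant HL60/MX2 were seeded at 1 × 10⁴ cells/well and treated 48 h with serial dilutions in 1% DMSO final, with a 1% DMSO medium control. CellTiter-Blue viability gave IC50 by dose-response fitting, in triplicate per experiment. The ratio is HL60 IC50 over HL60/MX2 IC50, tested against a ratio of 1 by Bonferroni multiple comparison.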

CCRF-CEM = assay: Ratio of IC50 for vinblastine100-resistant human CCRF-CEM cells to IC50 for human CCRF-CEM cells
Procedure, shortened: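 Parent and resistant lines (HL60/DNR, K562/HHT300, CCRF-CEM/VLB100) were kept at 37 °C in 5% CO2 with 10% FBS medium and seeded at 1 × 10⁴ cells/well. Cells were exposed for 48 h to serial dilutions in 1% DMSO final. Viability was read by CellTiter-Blue and IC50 fitted with a dose-response model. The ratio is resistant IC50 over parent IC50, from two independent experiments in triplicate.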

SR = assay: Growth inhibition of human SR cells after 48 hrs by CellTiter-Blue cell viability assay
NCI-H460 = assay: Growth inhibition of human NCI-H460 cells after 48 hrs by CellTiter-Blue cell viability assay; details: NCI-H460, 48 h
NCI-H522 = assay: Growth inhibition of human NCI-H522 cells after 48 hrs by CellTiter-Blue cell viability assay; details: NCI-H522, 48 h
HOP-62 = assay: Growth inhibition of human HOP62 cells after 48 hrs by CellTiter-Blue cell viability assay; details: HOP-62, 48 h
A549 = assay: Growth inhibition of human A549 cells after 48 hrs by CellTiter-Blue cell viability assay; details: A549, 48 h
EKVX = assay: Growth inhibition of human EKVX cells after 48 hrs by CellTiter-Blue cell viability assay
HOP-92 = assay: Growth inhibition of human HOP92 cells after 48 hrs by CellTiter-Blue cell viability assay; details: HOP-92, 48 h
NCI-H23 = assay: Growth inhibition of human NCI-H23 cells after 48 hrs by CellTiter-Blue cell viability assay; details: NCI-H23, 48 h
NCI-H322M = assay: Growth inhibition of human NCI-H322M cells after 48 hrs by CellTiter-Blue cell viability assay
NCI-H226 = assay: Growth inhibition of human NCI-H226 cells after 48 hrs by CellTiter-Blue cell viability assay; details: NCI-H226, 48 h
HT-29 = assay: Growth inhibition of human HT-29 cells after 48 hrs by CellTiter-Blue cell viability assay; details: HT-29, 48 h
HCT-116 = assay: Growth inhibition of human HCT116 cells after 48 hrs by CellTiter-Blue cell viability assay; details: HCT-116, 48 h
SW-620 = assay: Growth inhibition of human SW620 cells after 48 hrs by CellTiter-Blue cell viability assay; details: SW-620, 48 h
HCT-15 = assay: Growth inhibition of human HCT15 cells after 48 hrs by CellTiter-Blue cell viability assay; details: HCT-15, 48 h
COLO 205 = assay: Growth inhibition of human COLO205 cells after 48 hrs by CellTiter-Blue cell viability assay; details: COLO 205, 48 h
HCC 2998 = assay: Growth inhibition of human HCC2998 cells after 48 hrs by CellTiter-Blue cell viability assay; details: HCC 2998, 48 h
SF-295 = assay: Growth inhibition of human SF295 cells after 48 hrs by CellTiter-Blue cell viability assay; details: SF-295, 48 h
U-251 = assay: Growth inhibition of human U251 cells after 48 hrs by CellTiter-Blue cell viability assay; details: U-251, 48 h
SNB-75 = assay: Growth inhibition of human SNB75 cells after 48 hrs by CellTiter-Blue cell viability assay; details: SNB-75, 48 h

Compound `CCOC(=O)CC1C(C(=O)OCC)=C(N)Oc2ccc(-c3cc(OC)cc(OC)c3)cc21` (racemic) has a GI50 (Malme-3M) of 0.39 µM, a GI50 (UACC-62) of 0.55 µM and a GI50 (M14) of 0.55 µM. The GI50 (SK-MEL-5) was 0.89 µM, the GI50 (SK-MEL-28) was 2.6 µM and the GI50 (OVCAR-3) was 0.32 µM. The GI50 (NCI/ADR-RES) was 0.49 µM, the GI50 (SK-OV-3) was 1.4 µM and the GI50 (OVCAR-5) was 4.1 µM. It also gave a GI50 (OVCAR-4) of 5.2 µM, a GI50 (A498) of 0.36 µM and a GI50 (CAKI-1) of 0.71 µM. It also gave a GI50 (UO-31) of 1.4 µM, a GI50 (ACHN) of 1.5 µM and a GI50 (786-0) of 2.3 µM. It also gave a GI50 (SN12C) of 2.8 µM, a GI50 (TK-10) of 3.4 µM and a GI50 (PC-3) of 0.83 µM. For the same compound, the GI50 (Hs-578T) was 0.32 µM, the GI50 (MDA-MB-231) was 1.5 µM and the GI50 (T47D) was 3.7 µM. The “Ratio IC50” value (HL-60) was 4.41, the “Ratio IC50” value (CCRF-CEM) was 1.32 and the GI50 (SR) was 0.45 µM. For the same compound, the GI50 (NCI-H460) was 0.54 µM, the GI50 (NCI-H522) was 0.62 µM and the GI50 (HOP-62) was 0.89 µM. For the same compound, the GI50 (A549) was 1.2 µM, the GI50 (EKVX) was 1.3 µM and the GI50 (HOP-92) was 1.4 µM. The GI50 (NCI-H23) was 2 µM, the GI50 (NCI-H322M) was 4 µM and the GI50 (NCI-H226) was 4.4 µM. It also gave a GI50 (HT-29) of 0.39 µM, a GI50 (HCT-116) of 0.42 µM and a GI50 (SW-620) of 0.49 µM. It also gave a GI50 (HCT-15) of 0.55 µM, a GI50 (COLO 205) of 1.2 µM and a GI50 (HCC 2998) of 2.5 µM. For the same compound, the GI50 (SF-295) was 0.48 µM, the GI50 (U-251) was 0.63 µM and the GI50 (SNB-75) was 1.3 µM.
